Values after ≈ are worked out from the molar mass of the structure shown.
Key:
Klebsiella pneumoniae [1] = test: Antimicrobial activity against CTX-M-2 producing Klebsiella pneumoniae with PFGE pulsotype A by Etest; format: functional
Method in brief: (§1)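 Clinical K. pneumoniae isolates from a neonatal ICU outbreak near São Paulo were typed by XbaI PFGE using Tenover criteria. Cultures were grown in LB broth at 37°C. Etest MICs followed the manufacturer's instructions, with cefotaxime and ceftazidime each tested with and without clavulanic acid.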

Klebsiella pneumoniae [2] = test: Antimicrobial activity against CTX-M-2 producing Klebsiella pneumoniae with PFGE pulsotype B by Etest; format: functional; method in brief: as §1
Klebsiella pneumoniae [3] = test: Antimicrobial activity against CTX-M-59 producing Klebsiella pneumoniae with PFGE pulsotype C by Etest; format: functional
Klebsiella pneumoniae [4] = test: Antimicrobial activity against SHV-5 producing Klebsiella pneumoniae with PFGE pulsotype D by Etest; format: functional; method in brief: as §1
Klebsiella pneumoniae [5] = test: Antimicrobial activity against CTX-M-59 producing Klebsiella pneumoniae with PFGE pulsotype E by Etest; format: functional
Klebsiella pneumoniae [6] = test: Antimicrobial activity against CTX-M-2 producing Klebsiella pneumoniae with PFGE pulsotype F by Etest; format: functional
Klebsiella pneumoniae [7] = test: Antimicrobial activity against CTX-M-59 producing Klebsiella pneumoniae with PFGE pulsotype G by Etest; format: functional; method in brief: as §1
Klebsiella pneumoniae [8] = test: Antimicrobial activity against CTX-M-2 producing Klebsiella pneumoniae with PFGE pulsotype H by Etest; format: functional; method in brief: as §1
Klebsiella pneumoniae [9] = test: Antimicrobial activity against CTX-M-2 producing Klebsiella pneumoniae with PFGE pulsotype I by Etest; format: functional
Klebsiella pneumoniae [10] = test: Antimicrobial activity against CTX-M-2 producing Klebsiella pneumoniae with PFGE pulsotype J by Etest; format: functional
Escherichia coli [11] = test: Antimicrobial activity against Escherichia coli str. K-12 substr. DH10B harboring plasmid CTX-M-2; format: functional; conditions: K-12 DH10B
Method in brief: (§2)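 blaCTX-M PCR products were cut with XbaI/BamHI and cloned into pBC-SK(−), then electroporated into E. coli DH10B. Transformants were selected on LB agar with ampicillin 50 μg/ml and chloramphenicol 30 μg/ml, and sequences were confirmed. These clones were used for β-lactam MICs, with and without clavulanic acid.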

Escherichia coli [12] = test: Antimicrobial activity against Escherichia coli str. K-12 substr. DH10B harboring plasmid CTX-M-2 in presence of clavulanic acid; format: functional; conditions: K-12 DH10B; method in brief: as §2
Escherichia coli [13] = test: Antimicrobial activity against Escherichia coli str. K-12 substr. DH10B harboring plasmid CTX-M-59; format: functional; conditions: K-12 DH10B; method in brief: as §2
Escherichia coli [14] = test: Antimicrobial activity against Escherichia coli str. K-12 substr. DH10B harboring plasmid CTX-M-59 in presence of clavulanic acid; format: functional; conditions: K-12 DH10B; method in brief: as §2
Klebsiella pneumoniae [15] = test: Antimicrobial activity against CTX-M-2 and TEM-1 producing Klebsiella pneumoniae transconjugants/transformants with PFGE pulsotype A by Etest; format: functional
Method in brief: (§3)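 The recipient was E. coli XL1-Blue Rifr NAr. Plasmids moved by broth mating, with transconjugants selected on LB agar containing ampicillin, rifampin and nalidixic acid, each at 50 μg/ml. Where mating failed, alkaline-lysis plasmid extracts were electroporated and selected on ampicillin 50 μg/ml. β-lactam MICs were read by Etest, with and without clavulanic acid.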

Klebsiella pneumoniae [16] = test: Antimicrobial activity against CTX-M-2 and TEM-1 producing Klebsiella pneumoniae transconjugants/transformants with PFGE pulsotype B by Etest; format: functional; method in brief: as §3
Klebsiella pneumoniae [17] = test: Antimicrobial activity against CTX-M-59 and TEM-1 producing Klebsiella pneumoniae transconjugants/transformants with PFGE pulsotype C by Etest; format: functional; method in brief: as §3
Klebsiella pneumoniae [18] = test: Antimicrobial activity against SHV-5 producing Klebsiella pneumoniae transconjugants/transformants with PFGE pulsotype D by Etest; format: functional; method in brief: as §3
Klebsiella pneumoniae [19] = test: Antimicrobial activity against CTX-M-59 and TEM-1 producing Klebsiella pneumoniae transconjugants/transformants with PFGE pulsotype E by Etest; format: functional; method in brief: as §3
Klebsiella pneumoniae [20] = test: Antimicrobial activity against CTX-M-2 and TEM-1 producing Klebsiella pneumoniae transconjugants/transformants with PFGE pulsotype F by Etest; format: functional; method in brief: as §3
Klebsiella pneumoniae [21] = test: Antimicrobial activity against CTX-M-59 and TEM-1 producing Klebsiella pneumoniae transconjugants/transformants with PFGE pulsotype G by Etest; format: functional; method in brief: as §3
Klebsiella pneumoniae [22] = test: Antimicrobial activity against CTX-M-2 and TEM-1 producing Klebsiella pneumoniae transconjugants/transformants with PFGE pulsotype H by Etest; format: functional; method in brief: as §3
Klebsiella pneumoniae [23] = test: Antimicrobial activity against CTX-M-2 and TEM-1 producing Klebsiella pneumoniae transconjugants/transformants with PFGE pulsotype I by Etest; format: functional; method in brief: as §3
Klebsiella pneumoniae [24] = test: Antimicrobial activity against CTX-M-2 and TEM-1 producing Klebsiella pneumoniae transconjugants/transformants with PFGE pulsotype J by Etest; format: functional; method in brief: as §3
Klebsiella pneumoniae [25] = test: Antimicrobial activity against CTX-M-2 and TEM-1 producing Klebsiella pneumoniae transconjugants/transformants with PFGE pulsotype B by Etest in presence of clavulanic acid; format: functional; method in brief: as §3
Klebsiella pneumoniae [26] = test: Antimicrobial activity against CTX-M-59 and TEM-1 producing Klebsiella pneumoniae transconjugants/transformants with PFGE pulsotype C by Etest in presence of clavulanic acid; format: functional; method in brief: as §3
Klebsiella pneumoniae [27] = test: Antimicrobial activity against SHV-5 producing Klebsiella pneumoniae transconjugants/transformants with PFGE pulsotype D by Etest in presence of clavulanic acid; format: functional; method in brief: as §3
Klebsiella pneumoniae [28] = test: Antimicrobial activity against CTX-M-59 and TEM-1 producing Klebsiella pneumoniae transconjugants/transformants with PFGE pulsotype E by Etest in presence of clavulanic acid; format: functional; method in brief: as §3
Klebsiella pneumoniae [29] = test: Antimicrobial activity against CTX-M-2 and TEM-1 producing Klebsiella pneumoniae transconjugants/transformants with PFGE pulsotype F by Etest in presence of clavulanic acid; format: functional; method in brief: as §3
Klebsiella pneumoniae [30] = test: Antimicrobial activity against CTX-M-59 and TEM-1 producing Klebsiella pneumoniae transconjugants/transformants with PFGE pulsotype G by Etest in presence of clavulanic acid; format: functional; method in brief: as §3
Klebsiella pneumoniae [31] = test: Antimicrobial activity against CTX-M-2 and TEM-1 producing Klebsiella pneumoniae transconjugants/transformants with PFGE pulsotype H by Etest in presence of clavulanic acid; format: functional
Klebsiella pneumoniae [32] = test: Antimicrobial activity against CTX-M-2 and TEM-1 producing Klebsiella pneumoniae transconjugants/transformants with PFGE pulsotype I by Etest in presence of clavulanic acid; format: functional; method in brief: as §3
Klebsiella pneumoniae [33] = test: Antimicrobial activity against CTX-M-2 and TEM-1 producing Klebsiella pneumoniae transconjugants/transformants with PFGE pulsotype J by Etest in presence of clavulanic acid; format: functional; method in brief: as §3
Klebsiella pneumoniae [34] = test: Antimicrobial activity against CTX-M-2 producing Klebsiella pneumoniae with PFGE pulsotype A by Etest in presence of clavulanic acid; format: functional; method in brief: as §1
Klebsiella pneumoniae [35] = test: Antimicrobial activity against CTX-M-2 producing Klebsiella pneumoniae with PFGE pulsotype B by Etest in presence of clavulanic acid; format: functional; method in brief: as §1
Klebsiella pneumoniae [36] = test: Antimicrobial activity against CTX-M-59 producing Klebsiella pneumoniae with PFGE pulsotype C by Etest in presence of clavulanic acid; format: functional; method in brief: as §1
Klebsiella pneumoniae [37] = test: Antimicrobial activity against SHV-5 producing Klebsiella pneumoniae with PFGE pulsotype D by Etest in presence of clavulanic acid; format: functional
Klebsiella pneumoniae [38] = test: Antimicrobial activity against CTX-M-59 producing Klebsiella pneumoniae with PFGE pulsotype E by Etest in presence of clavulanic acid; format: functional
Method in brief: (§4)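 MICs were determined by Etest strips following the manufacturer's instructions, using cefotaxime and ceftazidime each combined with clavulanic acid. The test strains were clinical NICU outbreak isolates confirmed as ESBL producers by disk diffusion. Pulsotypes were assigned by XbaI PFGE using Tenover relatedness criteria. Cultures were routinely grown in LB broth at 37°C.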

Klebsiella pneumoniae [39] = test: Antimicrobial activity against CTX-M-2 producing Klebsiella pneumoniae with PFGE pulsotype F by Etest in presence of clavulanic acid; format: functional; method in brief: as §1
Klebsiella pneumoniae [40] = test: Antimicrobial activity against CTX-M-59 producing Klebsiella pneumoniae with PFGE pulsotype G by Etest in presence of clavulanic acid; format: functional; method in brief: as §4
Klebsiella pneumoniae [41] = test: Antimicrobial activity against CTX-M-2 producing Klebsiella pneumoniae with PFGE pulsotype H by Etest in presence of clavulanic acid; format: functional
Method in brief: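 Etest strips used per manufacturer's instructions to read MICs of cefotaxime and ceftazidime, each with clavulanic acid, on clinical NICU K. pneumoniae outbreak isolates. Isolates were typed by XbaI PFGE using Tenover criteria and routinely grown in LB broth at 37°C.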

Klebsiella pneumoniae [42] = test: Antimicrobial activity against CTX-M-2 producing Klebsiella pneumoniae with PFGE pulsotype I by Etest in presence of clavulanic acid; format: functional; method in brief: as §1
Klebsiella pneumoniae [43] = test: Antimicrobial activity against CTX-M-2 producing Klebsiella pneumoniae with PFGE pulsotype J by Etest in presence of clavulanic acid; format: functional; method in brief: as §1
Escherichia coli [44] = test: Antimicrobial activity against CTX-M-2 and TEM-1 producing Escherichia coli transconjugants/transformants with PFGE pulsotype A by Etest in presence of clavulanic acid

CC(C)(O/N=C(\C(=O)N[C@@H]1C(=O)N2C(C(=O)[O-])=C(C[n+]3ccccc3)CS[C@H]12)c1csc(N)n1)C(=O)O [CEFTAZIDIME]
MIC (Klebsiella pneumoniae [1]): 6 µg/mL (≈ 11 µM) | MIC (Klebsiella pneumoniae [2]): 24 µg/mL (≈ 43.9 µM) | MIC (Klebsiella pneumoniae [3]): 4 µg/mL (≈ 7.32 µM) | MIC (Klebsiella pneumoniae [4]): 256 µg/mL (≈ 468 µM) | MIC (Klebsiella pneumoniae [5]): 8 µg/mL (≈ 14.6 µM) | MIC (Klebsiella pneumoniae [6]): 8 µg/mL (≈ 14.6 µM) | MIC (Klebsiella pneumoniae [7]): 12 µg/mL (≈ 22 µM) | MIC (Klebsiella pneumoniae [8]): 256 µg/mL (≈ 468 µM) | MIC (Klebsiella pneumoniae [9]): 4 µg/mL (≈ 7.32 µM) | MIC (Klebsiella pneumoniae [10]): 6 µg/mL (≈ 11 µM) | MIC (Escherichia coli [11]): 8 µg/mL (≈ 14.6 µM) | MIC (Escherichia coli [12]): 0.38 µg/mL | MIC (Escherichia coli [13]): 8 µg/mL (≈ 14.6 µM) | MIC (Escherichia coli [14]): 0.38 µg/mL | MIC (Klebsiella pneumoniae [15]): 8 µg/mL (≈ 14.6 µM) | MIC (Klebsiella pneumoniae [16]): 12 µg/mL (≈ 22 µM) | MIC (Klebsiella pneumoniae [17]): 8 µg/mL (≈ 14.6 µM) | MIC (Klebsiella pneumoniae [18]): > 256 µg/mL | MIC (Klebsiella pneumoniae [19]): 4 µg/mL (≈ 7.32 µM) | MIC (Klebsiella pneumoniae [20]): 16 µg/mL (≈ 29.3 µM) | MIC (Klebsiella pneumoniae [21]): 8 µg/mL (≈ 14.6 µM) | MIC (Klebsiella pneumoniae [22]): 8 µg/mL (≈ 14.6 µM) | MIC (Klebsiella pneumoniae [23]): 6 µg/mL (≈ 11 µM) | MIC (Klebsiella pneumoniae [24]): 12 µg/mL (≈ 22 µM) | MIC (Klebsiella pneumoniae [25]): 0.19 µg/mL | MIC (Klebsiella pneumoniae [26]): 0.25 µg/mL | MIC (Klebsiella pneumoniae [27]): 0.19 µg/mL | MIC (Klebsiella pneumoniae [28]): 0.19 µg/mL | MIC (Klebsiella pneumoniae [29]): 0.38 µg/mL | MIC (Klebsiella pneumoniae [30]): 0.38 µg/mL | MIC (Klebsiella pneumoniae [31]): 0.25 µg/mL | MIC (Klebsiella pneumoniae [32]): 0.19 µg/mL | MIC (Klebsiella pneumoniae [33]): 0.38 µg/mL | MIC (Klebsiella pneumoniae [34]): 0.5 µg/mL | MIC (Klebsiella pneumoniae [35]): 0.75 µg/mL | MIC (Klebsiella pneumoniae [36]): 0.38 µg/mL | MIC (Klebsiella pneumoniae [37]): 0.25 µg/mL | MIC (Klebsiella pneumoniae [38]): 0.75 µg/mL | MIC (Klebsiella pneumoniae [39]): 1.5 µg/mL | MIC (Klebsiella pneumoniae [40]): 1 µg/mL | MIC (Klebsiella pneumoniae [41]): > 4 µg/mL | MIC (Klebsiella pneumoniae [42]): 0.5 µg/mL | MIC (Klebsiella pneumoniae [43]): 0.75 µg/mL | MIC (Escherichia coli [44]): 0.19 µg/mL
